# Measured values published in ChEMBL document CHEMBL3244402, “Branched-chain analogues of luteinizing hormone-releasing hormone” (1978).
# The source made the active and inactive calls. The calls are words filed in the database; no cut-off is given here. Square brackets hold non-standard residues; d marks the D form. Peptide text beside a SMILES is read from it. pGlu = O=C1CC[C@@H](C(=O)O)N1
# Assays:
# Rattus norvegicus [1] = experiment: In vivo activation of LH-RH receptor in immature rat assessed as release of follicle-stimulating hormone relative to control; assay type: functional
# Summary of the method: (§1)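 Immature male rats were injected sc with agonist, LH-RH or saline and followed over 0.25–4 h, with blood sampled at intervals. Serum LH was measured by double antibody radioimmunoassay and FSH by radioimmunoassay, against NIH-LH-S17 and NIAMD-rat-FSH-RP1 standards.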
# Rattus norvegicus [2] = experiment: In vivo activation of LH-RH receptor in immature rat assessed as release of luteinizing hormone relative to control; assay type: functional; summary of the method: as §1
# Rattus norvegicus [3] = experiment: In vivo inhibition of LH-RH receptor in immature rat assessed as inhibition of LH-RH-stimulated follicle-stimulating hormone release in serum at 300 ug, sc administered 4 hrs prior to LH-RH addition measured after 30 mins relative to vehicle-treated control; assay type: functional
# Summary of the method: (§2)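 Immature male rats received 300 μg peptide sc in 20% propylene glycol-saline, or vehicle alone. Synthetic LH-RH (200 ng) or saline was injected at the same time or later, over a 4-h period. Blood was taken 30 min after LH-RH. Serum LH and FSH were measured by radioimmunoassay (double antibody for LH), and percent inhibition of serum gonadotropin was calculated.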
# Rattus norvegicus [4] = experiment: In vivo inhibition of LH-RH receptor in immature rat assessed as inhibition of LH-RH-stimulated follicle-stimulating hormone release in serum at 300 ug, sc administered 1 hr prior to LH-RH addition measured after 30 mins relative to vehicle-treated control; assay type: functional; summary of the method: as §2
# Rattus norvegicus [5] = experiment: In vivo inhibition of LH-RH receptor in immature rat assessed as inhibition of LH-RH-stimulated luteinizing hormone release in serum at 300 ug, sc administered 4 hrs prior to LH-RH addition measured after 30 mins relative to vehicle-treated control; assay type: functional; summary of the method: as §2
# Rattus norvegicus [6] = experiment: Antiovulatory activity in Sprague-Dawley rat at 1.5 mg, sc administered at 12 pm on proestrous day relative to vehicle-treated control; assay type: functional
# Summary of the method: (§3)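 Adult female SD rats (~200 g), 14 h light/10 h dark, with vaginal smears checked daily from 14 days after arrival. Only rats with at least two successive regular 4-day cycles were used. Peptide was given sc in propylene glycol-saline on the proestrous afternoon. Rats were killed the next day and oviducts inspected for ova. Read-out was % inhibition of ovulation and ova count (±SE) in ovulating rats.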
# Rattus norvegicus [7] = experiment: In vivo inhibition of LH-RH receptor in immature rat assessed as inhibition of LH-RH-stimulated luteinizing hormone release in serum at 300 ug, sc administered 1 hr prior to LH-RH addition measured after 30 mins relative to vehicle-treated control; assay type: functional; summary of the method: as §2
# Rattus norvegicus [8] = experiment: In vivo inhibition of LH-RH receptor in immature rat assessed as inhibition of LH-RH-stimulated luteinizing hormone release in serum at 300 ug, sc administered 2 hrs prior to LH-RH addition measured after 30 mins relative to vehicle-treated control; assay type: functional; summary of the method: as §2
# Rattus norvegicus [9] = experiment: In vivo inhibition of LH-RH receptor in immature rat assessed as inhibition of LH-RH-stimulated luteinizing hormone release in serum at 300 ug, sc administered 0.5 hrs prior to LH-RH addition measured after 30 mins relative to vehicle-treated control; assay type: functional; summary of the method: as §2
# Rattus norvegicus [10] = experiment: Antiovulatory activity in Sprague-Dawley rat at 1 mg, sc administered at 12 pm on proestrous day relative to vehicle-treated control; assay type: functional; summary of the method: as §3
# Rattus norvegicus [11] = experiment: Antiovulatory activity in Sprague-Dawley rat at 1.5 mg, sc administered at 9 am on proestrous day relative to vehicle-treated control; assay type: functional
# Rattus norvegicus [12] = experiment: In vivo activation of LH-RH receptor in immature rat assessed as release of luteinizing hormone in serum at 50 ng, sc measured over 4 hrs by double antibody radioimmunoassay; assay type: functional, organism-based; summary of the method: as §1
# Rattus norvegicus [13] = experiment: In vivo activation of LH-RH receptor in immature rat assessed as release of follicle-stimulating hormone in serum at 50 ng, sc measured over 4 hrs by radioimmunoassay; assay type: functional, organism-based; summary of the method: as §1
SMILES,inhibition (INH) (Rattus norvegicus [3]) [%],inhibition (INH) (Rattus norvegicus [4]) [%],inhibition (INH) (Rattus norvegicus [5]) [%],inhibition (INH) (Rattus norvegicus [7]) [%],inhibition (INH) (Rattus norvegicus [10]) [%],further results
CC(C)C[C@H](NC(=O)[C@@H](CCCCN)NC(=O)[C@H](Cc1ccc(O)cc1)NC(=O)[C@H](CO)NC(=O)[C@H](Cc1c[nH]c2ccccc12)NC(=O)[C@H](Cc1cnc[nH]1)NC(=O)[C@@H]1CCC(=O)N1)C(=O)N[C@@H](CCCNC(=N)N)C(=O)N1CCC[C@H]1C(=O)NCC(N)=O,,,,,,Activity (Rattus norvegicus [1]): 300%; Activity (Rattus norvegicus [2]): 300%
COc1ccc2c(c1)c(CC(=O)NCCCC[C@@H](NC(=O)[C@H](Cc1ccc(O)cc1)NC(=O)[C@H](CO)NC(=O)[C@@H](Cc1c[nH]c3ccccc13)NC(=O)[C@@H](Cc1ccccc1)NC(=O)[C@@H]1CCC(=O)N1)C(=O)N[C@@H](CC(C)C)C(=O)N[C@@H](CCCNC(=N)N)C(=O)N1CCC[C@H]1C(=O)NCC(N)=O)c(C)n2C(=O)c1ccc(Cl)cc1,0,0,0,7,,inhibition (INH) (Rattus norvegicus [6]): 0%
CC(C)C[C@H](NC(=O)[C@@H](CCCCNC(=O)c1ccccc1)NC(=O)[C@H](Cc1ccc(O)cc1)NC(=O)[C@H](CO)NC(=O)[C@@H](Cc1c[nH]c2ccccc12)NC(=O)[C@@H](Cc1ccccc1)NC(=O)[C@@H]1CCC(=O)N1)C(=O)N[C@@H](CCCNC(=N)N)C(=O)N1CCC[C@H]1C(=O)NCC(N)=O,,,0,,11,inhibition (INH) (Rattus norvegicus [8]): 40%; inhibition (INH) (Rattus norvegicus [9]): 76%
CC(C)C[C@H](NC(=O)[C@@H](Cc1ccccc1)NC(=O)[C@H](Cc1ccc(O)cc1)NC(=O)[C@H](CO)NC(=O)[C@@H](Cc1c[nH]c2ccccc12)NC(=O)[C@@H](Cc1ccccc1)NC(=O)[C@@H]1CCC(=O)N1)C(=O)N[C@@H](CCCNC(=N)N)C(=O)N1CCC[C@H]1C(=O)NCC(N)=O,77,65,52,84,83,inhibition (INH) (Rattus norvegicus [11]): 67%
CC(C)C[C@H](NC(=O)[C@@H](CCCCN)NC(=O)[C@H](Cc1ccc(O)cc1)NC(=O)[C@H](CO)NC(=O)[C@@H](Cc1c[nH]c2ccccc12)NC(=O)[C@@H](Cc1ccccc1)NC(=O)[C@@H]1CCC(=O)N1)C(=O)N[C@@H](CCCNC(=N)N)C(=O)N1CCC[C@H]1C(=O)NCC(N)=O ([pGlu][dF][dW]SY[dK]LRPG-NH2),18,37,38,36,0,
CC(C)C[C@H](NC(=O)[C@@H](CCCCNC(=O)[C@H](Cc1ccc(O)cc1)NC(=O)[C@H](CO)NC(=O)[C@@H](Cc1c[nH]c2ccccc12)NC(=O)[C@@H](Cc1ccccc1)NC(=O)[C@@H]1CCC(=O)N1)NC(=O)[C@H](Cc1ccc(O)cc1)NC(=O)[C@H](CO)NC(=O)[C@@H](Cc1c[nH]c2ccccc12)NC(=O)[C@@H](Cc1ccccc1)NC(=O)[C@@H]1CCC(=O)N1)C(=O)N[C@@H](CCCNC(=N)N)C(=O)N1CCC[C@H]1C(=O)NCC(N)=O,41,43,47,62,73,inhibition (INH) (Rattus norvegicus [11]): 50%
CC(C)C[C@H](NC(=O)CNC(=O)[C@H](Cc1ccc(O)cc1)NC(=O)[C@H](CO)NC(=O)[C@H](Cc1c[nH]c2ccccc12)NC(=O)[C@H](Cc1cnc[nH]1)NC(=O)[C@@H]1CCC(=O)N1)C(=O)N[C@@H](CCCNC(=N)N)C(=O)N1CCC[C@H]1C(=O)NCC(N)=O,,,,,,Activity (Rattus norvegicus [12]): Active; Activity (Rattus norvegicus [13]): Active
CC(=O)Oc1ccccc1C(=O)NCCCC[C@@H](NC(=O)[C@H](Cc1ccc(O)cc1)NC(=O)[C@H](CO)NC(=O)[C@@H](Cc1c[nH]c2ccccc12)NC(=O)[C@@H](Cc1ccccc1)NC(=O)[C@@H]1CCC(=O)N1)C(=O)N[C@@H](CC(C)C)C(=O)N[C@@H](CCCNC(=N)N)C(=O)N1CCC[C@H]1C(=O)NCC(N)=O,13,23,18,57,,inhibition (INH) (Rattus norvegicus [6]): 11%
